Assay outcomes from PubChem.
The list is not random: actives were taken first. Their share in the collection is about 4.5%.
OX1R antag-1 = OX1R (HCRTR1) antagonists, primary screen, fluorescence, CHO/OX1R cells, Fluo-8 calcium, orexin A | 330,000 tested, 0.43% active | inhibition, % at 5 µM | Fluo-8 calcium fluorescence | Orexin/Hypocretin receptor type 1 (Homo sapiens), O43613 | AID 434989, 2010;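 active = inhibition above its plate's threshold, mean inhibition of all tested compounds on the plate plus 3 SD, cut at about 37% in these data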;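 note: 0% = orexin A challenge wells and 100% = SB-334867-A antagonist wells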
CHO parental Ca = ATP-evoked calcium signal inhibitors, parental CHO, primary screen, counter-screen for OX1R antagonist project, cell-based, fluorescence, Fluo-8 calcium dye; parental CHO-K1, ATP-induced calcium, Fluo-8 fluorescence; AID 463079, 2010; inhibition, % at 5.6 µM; 330,000 tested, 0.63% active;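 active = inhibition above that plate's mean sample inhibition plus 3 SD, cut at about 26% in these data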;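 note: 0% = ATP-challenged DMSO wells and 100% = DMSO wells without ATP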
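material = parental CHO cells | also added = ATP as calcium-mobilizing challenge | dosing = single point at 5.6 µM | detection = intracellular calcium via Fluo-8 no-wash fluorescent dye | read-out = % inhibition | benchmarks = low control ATP plus DMSO, high control DMSO only | repeats = one well per compound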
TAAR1 antag = human TAAR1 antagonists, primary screen, Fluo-8 calcium fluorescence, CHO RD-HGA16 cells. Trace amine-associated receptor 1 (Homo sapiens), Q96RJ0. antagonist. inhibition, % at 3 µM. 360,000 tested, 1.5% active;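 active = inhibition above a per-plate cutoff, the mean inhibition of test compounds on that plate plus 3 SD, cut at about 49% in these data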;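 note: 0% = DMSO plus EC80 beta-PEA response and 100% = DMSO alone without agonist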
Target sequence (Q96RJ0 whole entry, looked up): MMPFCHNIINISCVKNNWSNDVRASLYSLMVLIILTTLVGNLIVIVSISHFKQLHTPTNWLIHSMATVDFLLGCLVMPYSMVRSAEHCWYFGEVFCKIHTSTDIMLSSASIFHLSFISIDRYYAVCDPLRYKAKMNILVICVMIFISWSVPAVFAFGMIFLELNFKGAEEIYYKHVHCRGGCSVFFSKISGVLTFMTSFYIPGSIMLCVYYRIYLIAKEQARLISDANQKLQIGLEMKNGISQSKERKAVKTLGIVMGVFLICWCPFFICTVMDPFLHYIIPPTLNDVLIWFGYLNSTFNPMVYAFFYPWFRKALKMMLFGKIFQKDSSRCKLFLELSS
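Assay system: RD-HGA16 CHO cells with stable hTAAR1 and Gα16 / Reagent: EC80 β-phenethylamine stimulus / Doses: 3 µM, single point / Timing: dye loading 75 min at 37 °C, then 30 min room temperature / Measured by: Fluo-8 intracellular calcium dye fluorescence, real-time kinetic reads / Controls: vehicle wells and EC80 agonist wells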
GPR7 antag = GPR7 receptor antagonists, primary screen, cell-based, fluorescence, single concentration; Neuropeptides B/W receptor type 1 (Homo sapiens), P48145; inhibition, % at 4.4 µM; GPR7-expressing cells, fluorescence antagonist assay; AID 1861, 2009; 290,000 tested, 1.1% active; in the data active = inhibition above about 16%, passing the limit was not always enough;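 note: cells stimulated with the agonist NPW; 0% = agonist with vehicle and 100% = vehicle without agonist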
Target sequence (P48145 whole entry, looked up): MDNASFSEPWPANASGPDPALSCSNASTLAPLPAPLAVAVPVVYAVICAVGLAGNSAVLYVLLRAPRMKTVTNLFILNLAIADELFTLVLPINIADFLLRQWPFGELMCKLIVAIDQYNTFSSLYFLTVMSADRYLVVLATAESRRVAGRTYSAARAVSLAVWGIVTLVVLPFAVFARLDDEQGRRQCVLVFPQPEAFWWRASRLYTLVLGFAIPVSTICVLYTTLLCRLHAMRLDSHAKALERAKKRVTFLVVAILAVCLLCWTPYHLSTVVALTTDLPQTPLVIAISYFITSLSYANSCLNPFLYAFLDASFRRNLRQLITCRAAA
OX1R antag-2 = antagonists of human orexin 1 receptor (OX1R); AID 485270, 2010; 330,000 tested, 1.8% active; Orexin/Hypocretin receptor type 1 (Homo sapiens), O43613; inhibition, % at 6.6 µM; OX1R-expressing cells, FRET antagonist read-out; in the data active = inhibition mostly above about 38%, no sharp cut-off; inactive = mostly below about 40%;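 note: 0% = agonist challenge alone and 100% = reference antagonist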
TAAR1 agonist = human TAAR1 agonists, primary screen, Fluo-8 calcium fluorescence, CHO RD-HGA16 cells; vehicle wells 0%, saturating PEA agonist 100%; activation, % at 3 µM; 360,000 tested, 0.99% active; AID 624467, 2012;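 active = activation above the mean activation of all test compounds in the run plus 3 SD, cut at about 38% in these data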
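Test system: RD-HGA16 (CHO) cells co-expressing Gα16 and hTAAR1; dosing: one-point dosing at 3 µM (nominal); timing: 17-24 h seeding, 75 min 37 °C dye, 30 min RT; signal: kinetic Fluo-8 calcium fluorescence; read-out basis: % activation relative to PEA EC100 response; controls: DMSO and PEA EC100; replicates: n 1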
An asterisk follows results filed as active; · = no result given.

SMILES	OX1R antag-1	CHO parental Ca	TAAR1 antag	GPR7 antag	OX1R antag-2	TAAR1 agonist
COc1ccc(CCNC(=O)Cn2ccc3cc(S(=O)(=O)N4CCCC4)ccc32)cc1OC	8.8	-15.1	10.3	-9.4	57.2*	0.1
Cn1c(CN2CCCCC2)nc2cc([N+](=O)[O-])ccc21	-16.3	-7.1	-26.6	-15.0	28.6	0.3
CC1CCCCN1S(=O)(=O)c1cc2c(=O)nc3ccccn3c2cc1Cl (centres undefined)	·	·	0.4	·	·	1.4
CC(=O)OCCn1c2nc(=O)[nH]c(=O)c-2nc2cc(C)c(C)cc21	·	·	67.1*	0.5	·	138.3*
CCn1c(SCC(=O)Nc2ccc(F)cc2)nnc1C1CC1	-10.9	-9.9	11.9	3.6	11.5	0.9
Cc1ccc(-c2nn3c(-c4ccccc4)nnc3o2)cc1	·	·	-17.1	·	·	2.4
COc1ccc(CN2CCN(C(=O)c3ccc(S(=O)(=O)N4CCCCCC4)cc3)CC2)cc1	·	·	17.9	·	·	6.3
Cn1nc(OC(=O)Nc2ccc(Cl)cc2)cc1C(F)(F)F	9.3	37.8*	·	-2.9	19.6	·
CC1=C/C(=C(/c2ccc(O)c(C)c2)c2ccccc2S(=O)(=O)O)C=CC1=O	-2.9	-1.2	-1.8	·	16.4	3.0
O=c1c2ccccc2sn1-c1ccc(Cl)cc1	·	·	25.0	·	·	27.6
COc1cc(NC(=O)Cn2cnc(S(=O)(=O)N3CCc4ccccc43)c2)cc(OC)c1OC	-12.8	-11.8	-4.8	1.7	20.4	-0.2
COC(=O)C(CC(C)C)N(Cc1cc(OC)cc(OC)c1)S(=O)(=O)c1ccccc1Br (centres undefined)	32.3	-19.4	15.3	·	29.0	3.8
CCOC(=O)c1cc2c(C)n(-c3ccc(C)cc3)c(C)c2ccc1=O	-12.7	-7.6	1.7	-10.4	40.5*	-0.5
CC1(Oc2cccc(F)c2)CCN(Cc2ccc3ccccc3c2)C1 (centres undefined)	·	·	8.7	·	·	7.2
CC(C)c1ccc(NC(=O)Nc2nc(C(N)CCc3ccccc3)cs2)cc1 (centres undefined)	·	·	32.5	·	·	42.4*
O=C(O)c1cccc(NC(=S)N/N=C/c2ccccc2OCc2ccc(Br)cc2)c1	16.3	42.1*	-0.8	-8.4	49.8	-1.6
Cc1ccn2cc(-c3cccc([N+](=O)[O-])c3)nc2c1	-24.6	-18.2	15.8	-6.5	65.5*	-1.1
Cc1ccc(N(CC(=O)NC(C)C)C(=O)CCC(=O)Nc2nccs2)c(C)c1	-24.7	-13.6	-10.0	5.0	-2.1	3.4
O=C(Nc1ccccc1Br)C1CCCN1S(=O)(=O)c1cccc2nsnc12 (centres undefined)	-0.6	-25.1	-5.4	-7.7	56.3*	-1.3
Cc1cc(OCC(=O)N2CCc3ccccc3C2)c(C)cc1Br	·	·	25.0	-15.5	·	2.0
O=C(O)Cn1c(SCCOc2ccccc2)nc2ccccc21	7.8	-11.2	-1.3	-5.5	42.9*	20.4
Cn1c(N)c(C(=O)COC(=O)c2ccccc2C(=O)c2ccc(Cl)c([N+](=O)[O-])c2)c(=O)n(C)c1=O	11.9	-1.9	·	·	35.5*	·
COCCN(Cc1ccccc1)C(=O)C1CCN(C(=O)Nc2ccccc2)CC1	15.3	0.7	10.8	·	4.4	0.8
CC1(C)CC(=O)C(N=Nc2ccc(Br)cc2)=C(O)C1	-18.8	-1.4	-31.4	-3.9	10.3	2.0
O=C1C2CCCCN2C(=O)N1CCN1CCN(c2ccc([N+](=O)[O-])cc2)CC1 (centres undefined)	-16.2	-10.8	-6.3	-12.8	38.9	1.0
SMILES	OX1R antag-1	CHO parental Ca	TAAR1 antag	GPR7 antag	OX1R antag-2	TAAR1 agonist
COc1ccc(C(=O)/C=C/Nc2ccc(NC(C)=O)cc2)cc1OC	-13.9	-18.0	4.0	-5.7	14.2	3.1
CCc1ccccc1N1C(=O)CN(Cc2cc(OC)c(OC)c(OC)c2)C1=S	-5.6	-15.2	12.4	5.3	37.2*	6.6
CCOC(=O)c1ccc(N=C2SC(C(=O)NC)CC(=O)N2Cc2ccc(F)cc2)cc1 (centres undefined)	-4.1	-1.4	-17.8	-7.8	14.9	6.1
N#C/C(=N\Nc1ccc(Cl)c(Cl)c1)C(=O)C1CC1	17.0	25.3	-27.2	-3.1	49.5*	8.0
Cc1ccccc1CN(C)Cc1cc(=O)oc2c(C)c(C)ccc12	-1.5	5.6	50.9*	14.2	20.2	-0.7
c1ccc2c(c1)oc1c(Nc3ccc4c(c3)OCO4)ncnc12	-8.2	-11.0	-2.6	2.4	66.0	8.4
Cc1ccc2c(c1)C(=O)C(=O)N2CCOc1ccccc1	-7.1	-0.6	-2.1	32.8*	20.3	-0.3
CN1CCN(S(=O)(=O)c2ccc(Sc3nc4ccccc4[nH]3)c3nsnc23)CC1	-36.3	-11.3	10.2	-3.0	162.5*	8.3
CC[C@H](C)C(C(=O)N1CCN(C(=O)OC(C)(C)C)CC1)n1cc(C(CC(C)C)NC(=O)OC(C)(C)C)nn1 (some centres undefined)	-28.0	-22.1	14.2	6.8	21.6	6.9
COC(=O)c1ccc(OCC2c3cc(OC)c(OC)cc3CCN2C(=O)c2ccco2)cc1 (centres undefined)	-16.1	-8.3	61.4*	16.4	13.8	15.0
Cc1ccc2nc(-c3ccc(NC(=S)NC4CC(C)(C)NC(C)(C)C4)cc3)sc2c1	11.2	9.2	32.4	51.9*	8.8	9.9
O=c1[nH]c(N2CCCCC2)nc2c1CCCC2	-12.0	-5.0	8.8	-4.0	17.0	3.4
CC(Oc1cccc(Cl)c1)C(=O)Nc1ccc(S(=O)(=O)N(C)C2CCN(C)CC2)cc1 (centres undefined)	10.1	-2.4	10.9	·	1.4	42.3*
Cc1ccc(S(=O)(=O)N2[C@@H](c3ccccc3)C(C(=O)O)=CC[C@H]2c2ccc(C(C)C)cc2)cc1	-16.2	-18.3	0.9	·	36.5	3.1
O=C(O)c1ccccc1N1C(=O)c2cccc3cccc(c23)C1=O	-13.3	-3.2	-5.1	-5.0	65.6*	2.4
CS(=O)(=O)N1CCN(c2ccccc2NC(=S)NC(=O)c2ccccc2[N+](=O)[O-])CC1	-32.7	-26.0	53.9*	-3.8	2.7	31.0
CC1=CC(=O)C(C(C)C)=C/C1=N/OS(=O)(=O)c1ccccc1	75.3*	71.5*	43.3	81.1*	64.3*	19.9
OCCNCc1ccc(-c2ccccc2)cc1	-11.3	-3.2	-4.7	-11.8	19.3	13.6
CCOC(=O)Cn1c(=N)n(CCOc2ccc(Br)cc2)c2ccccc21	-9.6	-11.2	-9.2	18.9*	0.8	21.5
